Source: ChEMBL document CHEMBL3611989, “Discovery and characterization of aryl isonitriles as a new class of compounds versus methicillin- and vancomycin-resistant Staphylococcus aureus” (Eur J Med Chem, 2015)
Converted amounts (≈) assume the structure as drawn.

Experiments:
Assay type in all cases: functional
Staphylococcus aureus [1] = assay: Antimicrobial activity against methicillin-sensitive Staphylococcus aureus NRS72 assessed as reduction in bacterial growth incubated for 18 to 20 hrs at 37 degC by broth microdilution method
How it was run: (§1)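 Modified CLSI broth microdilution. Bacterial suspension of about 1 × 10^5 CFU/mL in tryptic soy broth. Each agent was added in triplicate to the first row and serially diluted down the plate. Plates were incubated at 37 °C for 18-20 h. MIC was read as the lowest concentration with no visible growth.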

Staphylococcus aureus [2] = assay: Antimicrobial activity against methicillin-resistant Staphylococcus aureus USA500 assessed as reduction in bacterial growth incubated for 18 to 20 hrs at 37 degC by broth microdilution method; how it was run: as §1
Staphylococcus aureus [3] = assay: Antimicrobial activity against methicillin-resistant Staphylococcus aureus USA100 assessed as reduction in bacterial growth incubated for 18 to 20 hrs at 37 degC by broth microdilution method; how it was run: as §1
Staphylococcus aureus [4] = assay: Antimicrobial activity against vancomycin-resistant Staphylococcus aureus VRS2 assessed as reduction in bacterial growth incubated for 18 to 20 hrs at 37 degC by broth microdilution method; how it was run: as §1
Staphylococcus aureus [5] = assay: Antimicrobial activity against vancomycin-intermediate-resistant Staphylococcus aureus NRS1 assessed as reduction in bacterial growth incubated for 18 to 20 hrs at 37 degC by broth microdilution method; how it was run: as §1
Staphylococcus aureus [6] = assay: Antimicrobial activity against methicillin-resistant Staphylococcus aureus USA200 assessed as reduction in bacterial growth incubated for 18 to 20 hrs at 37 degC by broth microdilution method; how it was run: as §1
Staphylococcus aureus [7] = assay: Antimicrobial activity against methicillin-resistant Staphylococcus aureus USA700 assessed as reduction in bacterial growth incubated for 18 to 20 hrs at 37 degC by broth microdilution method; how it was run: as §1
Staphylococcus aureus [8] = assay: Antimicrobial activity against methicillin-resistant Staphylococcus aureus NRS119 assessed as reduction in bacterial growth incubated for 18 to 20 hrs at 37 degC by broth microdilution method; how it was run: as §1
Staphylococcus aureus [9] = assay: Antimicrobial activity against methicillin-resistant Staphylococcus aureus USA300 assessed as reduction in bacterial growth incubated for 18 to 20 hrs at 37 degC by broth microdilution method; how it was run: as §1

Structure (SMILES)	MIC (Staphylococcus aureus [1]) [µM]	MIC (Staphylococcus aureus [2]) [µM]	MIC (Staphylococcus aureus [3]) [µM]	MIC (Staphylococcus aureus [4]) [µM]	MIC (Staphylococcus aureus [5]) [µM]	MIC (Staphylococcus aureus [6]) [µM]	MIC (Staphylococcus aureus [7]) [µM]	MIC (Staphylococcus aureus [8]) [µM]	MIC (Staphylococcus aureus [9]) [µM]
CN[C@H](CC(C)C)C(=O)N[C@H]1C(=O)N[C@@H](CC(N)=O)C(=O)N[C@H]2C(=O)N[C@H]3C(=O)N[C@H](C(=O)N[C@H](C(=O)O)c4cc(O)cc(O)c4-c4cc3ccc4O)[C@H](O)c3ccc(c(Cl)c3)Oc3cc2cc(c3O[C@@H]2O[C@H](CO)[C@@H](O)[C@H](O)[C@H]2O[C@H]2C[C@](C)(N)[C@H](O)[C@H](C)O2)Oc2ccc(cc2Cl)[C@H]1O [VANCOMYCIN]	< 1	4 (≈ 5.8 µg/mL)	2 (≈ 2.9 µg/mL)	128 (≈ 186 µg/mL)	8 (≈ 11.6 µg/mL)	–	–	–	–
[C-]#[N+]c1ccccc1/C=C(\CCCC)c1ccccc1	32 (≈ 8.36 µg/mL)	32 (≈ 8.36 µg/mL)	32 (≈ 8.36 µg/mL)	64 (≈ 16.7 µg/mL)	16 (≈ 4.18 µg/mL)	32 (≈ 8.36 µg/mL)	16 (≈ 4.18 µg/mL)	> 128	> 128
[C-]#[N+]c1ccccc1C=C1CCCCC1	8 (≈ 1.58 µg/mL)	> 128	16 (≈ 3.16 µg/mL)	> 128	4 (≈ 0.789 µg/mL)	64 (≈ 12.6 µg/mL)	16 (≈ 3.16 µg/mL)	> 128	> 128
Nc1ccccc1CCc1ccccc1	> 128	> 64	> 128	> 64	8 (≈ 1.58 µg/mL)	32 (≈ 6.31 µg/mL)	> 64	> 128	> 128
[C-]#[N+]c1ccccc1CCc1ccccc1	64 (≈ 13.3 µg/mL)	128 (≈ 26.5 µg/mL)	4 (≈ 0.829 µg/mL)	64 (≈ 13.3 µg/mL)	2 (≈ 0.415 µg/mL)	16 (≈ 3.32 µg/mL)	32 (≈ 6.63 µg/mL)	2 (≈ 0.415 µg/mL)	4 (≈ 0.829 µg/mL)
[C-]#[N+]c1cccc(/C=C/c2ccncc2)c1	64 (≈ 13.2 µg/mL)	64 (≈ 13.2 µg/mL)	32 (≈ 6.6 µg/mL)	64 (≈ 13.2 µg/mL)	32 (≈ 6.6 µg/mL)	64 (≈ 13.2 µg/mL)	64 (≈ 13.2 µg/mL)	32 (≈ 6.6 µg/mL)	32 (≈ 6.6 µg/mL)
[C-]#[N+]c1ccccc1-c1ccccc1	> 128	> 128	16 (≈ 2.87 µg/mL)	> 128	8 (≈ 1.43 µg/mL)	16 (≈ 2.87 µg/mL)	16 (≈ 2.87 µg/mL)	> 128	> 128
[C-]#[N+]c1ccc(C)cc1-c1ccc(C(C)(C)C)cc1	> 128	> 128	16 (≈ 3.99 µg/mL)	> 128	4 (≈ 0.997 µg/mL)	16 (≈ 3.99 µg/mL)	16 (≈ 3.99 µg/mL)	64 (≈ 16 µg/mL)	> 128
[C-]#[N+]c1ccc(C)cc1-c1ccc(C(F)(F)F)cc1	> 128	> 128	> 128	> 128	> 128	> 128	> 128	> 128	> 128
CC(=O)NC[C@H]1CN(c2ccc(N3CCOCC3)c(F)c2)C(=O)O1 [LINEZOLID]	2 (≈ 0.675 µg/mL)	< 1	< 1	< 1	< 1	2 (≈ 0.675 µg/mL)	2 (≈ 0.675 µg/mL)	64 (≈ 21.6 µg/mL)	2 (≈ 0.675 µg/mL)
[C-]#[N+]c1ccccc1/C=C(\C)c1ccccc1	8 (≈ 1.75 µg/mL)	> 128	8 (≈ 1.75 µg/mL)	> 128	4 (≈ 0.877 µg/mL)	64 (≈ 14 µg/mL)	16 (≈ 3.51 µg/mL)	> 128	> 128
[C-]#[N+]c1cccc(/C=C/c2ccccn2)c1	64 (≈ 13.2 µg/mL)	64 (≈ 13.2 µg/mL)	32 (≈ 6.6 µg/mL)	128 (≈ 26.4 µg/mL)	128 (≈ 26.4 µg/mL)	64 (≈ 13.2 µg/mL)	64 (≈ 13.2 µg/mL)	128 (≈ 26.4 µg/mL)	32 (≈ 6.6 µg/mL)
[C-]#[N+]c1ccccc1/C=C/c1ccncc1	64 (≈ 13.2 µg/mL)	32 (≈ 6.6 µg/mL)	32 (≈ 6.6 µg/mL)	64 (≈ 13.2 µg/mL)	64 (≈ 13.2 µg/mL)	32 (≈ 6.6 µg/mL)	32 (≈ 6.6 µg/mL)	64 (≈ 13.2 µg/mL)	32 (≈ 6.6 µg/mL)
[C-]#[N+]c1ccc(/C=C/c2ccccn2)cc1	64 (≈ 13.2 µg/mL)	64 (≈ 13.2 µg/mL)	128 (≈ 26.4 µg/mL)	64 (≈ 13.2 µg/mL)	64 (≈ 13.2 µg/mL)	128 (≈ 26.4 µg/mL)	128 (≈ 26.4 µg/mL)	128 (≈ 26.4 µg/mL)	32 (≈ 6.6 µg/mL)
[C-]#[N+]c1ccccc1/C=C(\CC)c1ccc(F)cc1	8 (≈ 2.01 µg/mL)	16 (≈ 4.02 µg/mL)	16 (≈ 4.02 µg/mL)	32 (≈ 8.04 µg/mL)	8 (≈ 2.01 µg/mL)	16 (≈ 4.02 µg/mL)	8 (≈ 2.01 µg/mL)	64 (≈ 16.1 µg/mL)	32 (≈ 8.04 µg/mL)
[C-]#[N+]c1ccccc1CP(=O)(OCC)OCC	> 128	> 128	> 128	> 128	128 (≈ 32.4 µg/mL)	128 (≈ 32.4 µg/mL)	> 128	> 128	> 128
[C-]#[N+]c1ccccc1C=C(c1ccccc1)c1ccccc1	8 (≈ 2.25 µg/mL)	8 (≈ 2.25 µg/mL)	8 (≈ 2.25 µg/mL)	16 (≈ 4.5 µg/mL)	4 (≈ 1.13 µg/mL)	8 (≈ 2.25 µg/mL)	4 (≈ 1.13 µg/mL)	16 (≈ 4.5 µg/mL)	16 (≈ 4.5 µg/mL)
[C-]#[N+]c1ccccc1/C=C(\CC)c1ccc(C(F)(F)F)cc1	8 (≈ 2.41 µg/mL)	–	–	16 (≈ 4.82 µg/mL)	8 (≈ 2.41 µg/mL)	–	–	64 (≈ 19.3 µg/mL)	32 (≈ 9.64 µg/mL)
[C-]#[N+]c1ccccc1/C=C(\CCC)c1ccccc1	16 (≈ 3.96 µg/mL)	16 (≈ 3.96 µg/mL)	16 (≈ 3.96 µg/mL)	32 (≈ 7.91 µg/mL)	8 (≈ 1.98 µg/mL)	16 (≈ 3.96 µg/mL)	16 (≈ 3.96 µg/mL)	32 (≈ 7.91 µg/mL)	32 (≈ 7.91 µg/mL)
N#Cc1ccccc1/C=C/c1ccccc1	> 128	> 128	> 128	> 128	> 128	> 128	> 128	> 128	> 128
[C-]#[N+]c1ccccc1/C=C/c1ccc(CCCC)cc1	> 128	> 128	–	> 128	–	> 128	–	> 128	> 128
[C-]#[N+]c1cccc(/C=C/c2cccnc2)c1	64 (≈ 13.2 µg/mL)	64 (≈ 13.2 µg/mL)	32 (≈ 6.6 µg/mL)	64 (≈ 13.2 µg/mL)	64 (≈ 13.2 µg/mL)	64 (≈ 13.2 µg/mL)	64 (≈ 13.2 µg/mL)	64 (≈ 13.2 µg/mL)	32 (≈ 6.6 µg/mL)
